For 27 molecules, Activity and IC50 results are on record in ChEMBL document CHEMBL2029228, “Antimalarial activity of 9a-N substituted 15-membered azalides with improved in vitro and in vivo activity over azithromycin” (J Med Chem, 2012).

One test deals with Plasmodium berghei. Nature of the test: Antimalarial activity against Plasmodium berghei KBG173 infected in mouse assessed as cured mouse at 5 mg/kg, iv BID administered on day 3, 4 and 5 post infection measured up to day 31. In kind it is functional, organism-based. Also on record: dose 5 mg/kg. The method, boiled down:
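Male mice (24–30 g) inoculated intraperitoneally with 5 × 10⁶ P. berghei KBG-173-infected erythrocytes; parasitemia about 1.0–3.7% by day 3. Dosing twice daily on days 3–5 postinfection. Blood smears negative on day 31 counted as cured, scored as cured/total mice (5 per dose). Mice losing ≥20% body weight sacrificed.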

The subject of the next test is Plasmodium falciparum. Nature of the test: Antimalarial activity against mefloquine-resistant Plasmodium falciparum TM91C235 assessed as [3H]hypoxanthine incorporation after 48 hrs. In kind it is functional, organism-based. The method, boiled down:
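Tritiated hypoxanthine incorporation assay (Desjardins method, Milhous modification) with 48 h drug exposure. Uses P. falciparum clone TM91C235 (Southeast Asian, mefloquine-resistant). Compounds 2-fold diluted over 11 concentrations. IC50 derived by nonlinear logistic dose-response fitting, averaged where multiple runs were done.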

The next test has as its system HepG2. Nature of the test: Cytotoxicity against human HepG2 cells after 24 hrs by MTS assay. The test is classed as cell-based. The conditions noted are these: HepG2, 24 h. The procedure, abridged: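 HepG2 cells kept in RPMI 1640 with 10% FBS plus antibiotics at 37 °C, 5% CO₂. 50 000 cells per well exposed to 10 two-fold serial dilutions for 24 h. MTS reagent then added for 2 h more, absorbance read at 490 nm, IC50 derived.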

The source made the active and inactive calls. The rule behind the calls is not given here. A value given as a limit tells only on which side of the number the result lay.

Regarding `CC[C@H]1OC(=O)[C@H](C)[C@@H](O[C@H]2C[C@@](C)(OC)[C@@H](O)[C@H](C)O2)[C@H](C)[C@@H](O[C@@H]2O[C@H](C)C[C@H](N(C)C)[C@H]2O)[C@](C)(O)C[C@@H](C)CN(CCC(=O)N[C@H](C)c2cccc3ccccc23)[C@H](C)[C@@H](O)[C@]1(C)O`, the outcome in the test with Plasmodium berghei was inactive. Regarding `CC[C@H]1OC(=O)[C@H](C)[C@@H](O[C@H]2C[C@@](C)(OC)[C@@H](O)[C@H](C)O2)[C@H](C)[C@@H](O[C@@H]2O[C@H](C)C[C@H](N(C)C)[C@H]2O)[C@](C)(O)C[C@@H](C)CN(CCCNCc2ccncc2)[C@H](C)[C@@H](O)[C@]1(C)O`, the 50% inhibitory concentration (IC50) in the test with Plasmodium falciparum was 0.568 µM; in the test with HepG2, greater than 50 µM. Turning to `CC[C@H]1OC(=O)[C@H](C)[C@@H](O[C@H]2C[C@@](C)(OC)[C@@H](O)[C@H](C)O2)[C@H](C)[C@@H](O[C@@H]2O[C@H](C)C[C@H](N(C)C)[C@H]2O)[C@](C)(O)C[C@@H](C)CN(CCCNc2ccnc3ccccc23)[C@H](C)[C@@H](O)[C@]1(C)O`, the outcome with Plasmodium berghei was inactive.

With `CC[C@H]1OC(=O)[C@H](C)[C@@H](O)[C@H](C)[C@@H](O[C@@H]2O[C@H](C)C[C@H](N(C)C)[C@H]2O)[C@](C)(O)C[C@@H](C)CN(CCCNCc2cccc3ccccc23)[C@H](C)[C@@H](O)[C@]1(C)O`, the IC50 in the test on Plasmodium falciparum was found to be 0.055 µM; in the test on HepG2 it was 38 µM.

In the case of `CC[C@H]1OC(=O)[C@H](C)[C@@H](O)[C@H](C)[C@@H](O)[C@](C)(O)C[C@@H](C)CN(CCCNCc2ccc3ccccc3n2)[C@H](C)[C@@H](O)[C@]1(C)O`, the IC50 was 1.97 µM in the test on Plasmodium falciparum and greater than 50 µM with HepG2. On the same counts, the results for `CC[C@H]1OC(=O)[C@H](C)[C@@H](O[C@H]2C[C@@](C)(OC)[C@@H](O)[C@H](C)O2)[C@H](C)[C@@H](O[C@@H]2O[C@H](C)C[C@H](N(C)C)[C@H]2O)[C@](C)(O)C[C@@H](C)CN(CCCNCc2ccccc2)[C@H](C)[C@@H](O)[C@]1(C)O` are 0.104 µM and greater than 50 µM.

For the molecule `CC[C@H]1OC(=O)[C@H](C)[C@@H](O)[C@H](C)[C@@H](O)[C@](C)(O)C[C@@H](C)CN(CCCNCc2cnc3ccccc3c2)[C@H](C)[C@@H](O)[C@]1(C)O`, the 50% inhibitory concentration (IC50) with Plasmodium falciparum is 1.89 µM; in the test with HepG2, greater than 50 µM.

For the molecule `CC[C@H]1OC(=O)[C@H](C)[C@@H](O)[C@H](C)[C@@H](O[C@@H]2O[C@H](C)C[C@H](N(C)C)[C@H]2O)[C@](C)(O)C[C@@H](C)CN(CCCNCc2cccnc2)[C@H](C)[C@@H](O)[C@]1(C)O`, the results for the 50% inhibitory concentration (IC50) in the test on Plasmodium falciparum and with HepG2 were 2.51 µM and greater than 50 µM, respectively. With `CC[C@H]1OC(=O)[C@H](C)[C@@H](O[C@H]2C[C@@](C)(OC)[C@@H](O)[C@H](C)O2)[C@H](C)[C@@H](O[C@@H]2O[C@H](C)C[C@H](N(C)C)[C@H]2O)[C@](C)(O)C[C@@H](C)CN(CCCNC(=O)[C@H](C)c2ccc3cc(OC)ccc3c2)[C@H](C)[C@@H](O)[C@]1(C)O`, the IC50 with Plasmodium falciparum is 0.058 µM; in the test with HepG2, 20 µM.

Consider `CC[C@H]1OC(=O)[C@H](C)[C@@H](O[C@H]2C[C@@](C)(OC)[C@@H](O)[C@H](C)O2)[C@H](C)[C@@H](O[C@@H]2O[C@H](C)C[C@H](N(C)C)[C@H]2O)[C@](C)(O)C[C@@H](C)CN(CCCNc2ncnc3[nH]cnc23)[C@H](C)[C@@H](O)[C@]1(C)O`, for which the IC50 was greater than 6.4 µM with Plasmodium falciparum and greater than 50 µM in the test on HepG2.

With `CC[C@H]1OC(=O)[C@H](C)[C@@H](O[C@H]2C[C@@](C)(OC)[C@@H](O)[C@H](C)O2)[C@H](C)[C@@H](O[C@@H]2O[C@H](C)C[C@H](N(C)C)[C@H]2O)[C@](C)(O)C[C@@H](C)CN(CCC(=O)NCCc2ccccc2)[C@H](C)[C@@H](O)[C@]1(C)O`, the IC50 in the test on Plasmodium falciparum is 0.367 µM; in the test on HepG2, greater than 50 µM. In the same order, the values of `CC[C@H]1OC(=O)[C@H](C)[C@@H](O[C@H]2C[C@@](C)(OC)[C@@H](O)[C@H](C)O2)[C@H](C)[C@@H](O[C@@H]2O[C@H](C)C[C@H](N(C)C)[C@H]2O)[C@](C)(O)C[C@@H](C)CN(CCCNC(=O)Cc2ccc3ccccc3c2)[C@H](C)[C@@H](O)[C@]1(C)O` are 0.079 µM and 40 µM. With `CC[C@H]1OC(=O)[C@H](C)[C@@H](O[C@H]2C[C@@](C)(OC)[C@@H](O)[C@H](C)O2)[C@H](C)[C@@H](O[C@@H]2O[C@H](C)C[C@H](N(C)C)[C@H]2O)[C@](C)(O)C[C@@H](C)CN(CCCNC(=O)Cc2ccccc2)[C@H](C)[C@@H](O)[C@]1(C)O`, the concentration for half-maximal inhibition (IC50) in the test with Plasmodium falciparum was 0.233 µM; in the test on HepG2, greater than 50 µM. Consider `CC[C@H]1OC(=O)[C@H](C)[C@@H](O[C@H]2C[C@@](C)(OC)[C@@H](O)[C@H](C)O2)[C@H](C)[C@@H](O[C@@H]2O[C@H](C)C[C@H](N(C)C)[C@H]2O)[C@](C)(O)C[C@@H](C)CN(CCCNCc2cnc3ccccc3c2)[C@H](C)[C@@H](O)[C@]1(C)O`, for which the half-inhibitory concentration (IC50) in the test with Plasmodium falciparum came to 0.05 µM; with HepG2 it was 45 µM.

As to `CC[C@H]1OC(=O)[C@H](C)[C@@H](O[C@H]2C[C@@](C)(OC)[C@@H](O)[C@H](C)O2)[C@H](C)[C@@H](O[C@@H]2O[C@H](C)C[C@H](N(C)C)[C@H]2O)[C@](C)(O)C[C@@H](C)CN(CCC(=O)NCc2ccccc2)[C@H](C)[C@@H](O)[C@]1(C)O`, the 50% inhibitory concentration (IC50) with Plasmodium falciparum was 0.261 µM; in the test on HepG2, greater than 50 µM. As for `CCOc1ccc2ccccc2c1CNCCCN1C[C@H](C)C[C@@](C)(O)[C@H](O[C@@H]2O[C@H](C)C[C@H](N(C)C)[C@H]2O)[C@@H](C)[C@H](O[C@H]2C[C@@](C)(OC)[C@@H](O)[C@H](C)O2)[C@@H](C)C(=O)O[C@H](CC)[C@@](C)(O)[C@H](O)[C@H]1C`, the half-maximal inhibitory concentration (IC50) was determined as 0.026 µM in the test on Plasmodium falciparum and 7 µM in the test on HepG2. For `CC[C@H]1OC(=O)[C@H](C)[C@@H](O)[C@H](C)[C@@H](O[C@@H]2O[C@H](C)C[C@H](N(C)C)[C@H]2O)[C@](C)(O)C[C@@H](C)CN(CCCNc2ccnc3cc(Cl)ccc23)[C@H](C)[C@@H](O)[C@]1(C)O`, the IC50 with Plasmodium falciparum worked out at 0.013 µM; with HepG2, 35 µM. As to `CC[C@H]1OC(=O)[C@H](C)[C@@H](O[C@H]2C[C@@](C)(OC)[C@@H](O)[C@H](C)O2)[C@H](C)[C@@H](O[C@@H]2O[C@H](C)C[C@H](N(C)C)[C@H]2O)[C@](C)(O)C[C@@H](C)CN(CCCNC(=O)CCCc2ccccc2)[C@H](C)[C@@H](O)[C@]1(C)O`, the values for the IC50 with Plasmodium falciparum and in the test on HepG2 were 0.085 µM and greater than 50 µM, respectively. Consider `CC[C@H]1OC(=O)[C@H](C)[C@@H](O[C@H]2C[C@@](C)(OC)[C@@H](O)[C@H](C)O2)[C@H](C)[C@@H](O[C@@H]2O[C@H](C)C[C@H](N(C)C)[C@H]2O)[C@](C)(O)C[C@@H](C)CN(CCCNCCCc2ccccc2)[C@H](C)[C@@H](O)[C@]1(C)O`, for which the IC50 in the test with Plasmodium falciparum was 0.106 µM; in the test with HepG2 it was 40 µM. As to `CC[C@H]1OC(=O)[C@H](C)[C@@H](O[C@H]2C[C@@](C)(OC)[C@@H](O)[C@H](C)O2)[C@H](C)[C@@H](O[C@@H]2O[C@H](C)C[C@H](N(C)C)[C@H]2O)[C@](C)(O)C[C@@H](C)CN(CCCNCc2ccc3ccccc3n2)[C@H](C)[C@@H](O)[C@]1(C)O`, the 50% inhibitory concentration (IC50) in the test with Plasmodium falciparum came out at 0.062 µM; in the test on HepG2, 28 µM. On the same counts, the results for `CC[C@H]1OC(=O)[C@H](C)[C@@H](O[C@H]2C[C@@](C)(OC)[C@@H](O)[C@H](C)O2)[C@H](C)[C@@H](O[C@@H]2O[C@H](C)C[C@H](N(C)C)[C@H]2O)[C@](C)(O)C[C@@H](C)CN(CCC(=O)NCCCc2ccccc2)[C@H](C)[C@@H](O)[C@]1(C)O` are 0.089 µM and 40 µM. For `CC[C@H]1OC(=O)[C@H](C)[C@@H](O[C@H]2C[C@@](C)(OC)[C@@H](O)[C@H](C)O2)[C@H](C)[C@@H](O[C@@H]2O[C@H](C)C[C@H](N(C)C)[C@H]2O)[C@](C)(O)C[C@@H](C)CN(CCCNCc2cccc3ccccc23)[C@H](C)[C@@H](O)[C@]1(C)O`, the IC50 in the test on Plasmodium falciparum was 0.025 µM; in the test with HepG2, 10 µM. On to `CC[C@H]1OC(=O)[C@H](C)[C@@H](O)[C@H](C)[C@@H](O[C@@H]2O[C@H](C)C[C@H](N(C)C)[C@H]2O)[C@](C)(O)C[C@@H](C)CN(CCCNc2ccnc3ccccc23)[C@H](C)[C@@H](O)[C@]1(C)O`, for which the IC50 in the test with Plasmodium falciparum is 0.437 µM; with HepG2, greater than 50 µM. In the case of `CC[C@H]1OC(=O)[C@H](C)[C@@H](O[C@H]2C[C@@](C)(OC)[C@@H](O)[C@H](C)O2)[C@H](C)[C@@H](O[C@@H]2O[C@H](C)C[C@H](N(C)C)[C@H]2O)[C@](C)(O)C[C@@H](C)CN(CCCNc2cc(C)nc3ccc(OC)cc23)[C@H](C)[C@@H](O)[C@]1(C)O`, the 50% inhibitory concentration (IC50) was 0.854 µM in the test with Plasmodium falciparum and greater than 50 µM in the test with HepG2. On the same counts, the results for `CC[C@H]1OC(=O)[C@H](C)[C@@H](O[C@H]2C[C@@](C)(OC)[C@@H](O)[C@H](C)O2)[C@H](C)[C@@H](O[C@@H]2O[C@H](C)C[C@H](N(C)C)[C@H]2O)[C@](C)(O)C[C@@H](C)CN(CCC(=O)NCCCCc2ccccc2)[C@H](C)[C@@H](O)[C@]1(C)O` are 0.162 µM and 40 µM. Consider `CC[C@H]1OC(=O)[C@H](C)[C@@H](O[C@H]2C[C@@](C)(OC)[C@@H](O)[C@H](C)O2)[C@H](C)[C@@H](O[C@@H]2O[C@H](C)C[C@H](N(C)C)[C@H]2O)[C@](C)(O)C[C@@H](C)CN(CCCNCc2cccnc2)[C@H](C)[C@@H](O)[C@]1(C)O`, for which the IC50 in the test on Plasmodium falciparum was 0.391 µM; with HepG2, greater than 50 µM.

Consider `CC[C@H]1OC(=O)[C@H](C)[C@@H](O)[C@H](C)[C@@H](O[C@@H]2O[C@H](C)C[C@H](N(C)C)[C@H]2O)[C@](C)(O)C[C@@H](C)CN(CCCNCc2ccnc3ccccc23)[C@H](C)[C@@H](O)[C@]1(C)O`, for which the IC50 in the test on Plasmodium falciparum was 0.264 µM; in the test on HepG2 it was greater than 50 µM.
